From ChEMBL document CHEMBL1129631, “Synthesis and evaluation of aryl-substituted N-(arylethyl)-N-methyl-2-(1-pyrrolidinyl)ethylamines and corresponding arylacetamides for sigma receptor affinity” (J Med Chem, 1996)

Legend:
Sigma 2 receptor = assay: Displacement of [3H]-DTG from Sigma opioid receptor type 2 in rat liver membrane; format: cell membranes
Summary of the method: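 Liver membranes from male Sprague-Dawley rats (160 μg protein) with 5 nM [3H]DTG plus 1 μM dextralorphan masking σ1 sites. Twelve ligand concentrations (0.05–10 000 nM or 0.5–100 000 nM), 50 mM Tris-HCl pH 8.0, 120 min, 25 °C. Nonspecific binding by 10 μM haloperidol. Filtration and counting. Ki from IC50 by Cheng–Prusoff; 2–3 experiments ± SEM.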

[1] = target: Sigma non-opioid intracellular receptor 1 (Cavia porcellus) (UniProt Q60492); assay: Relative affinity for sigma-1 compared to sigma-2 type receptors
Sequence of Sigma non-opioid intracellular receptor 1 (Cavia porcellus) (Q60492 whole entry, looked up): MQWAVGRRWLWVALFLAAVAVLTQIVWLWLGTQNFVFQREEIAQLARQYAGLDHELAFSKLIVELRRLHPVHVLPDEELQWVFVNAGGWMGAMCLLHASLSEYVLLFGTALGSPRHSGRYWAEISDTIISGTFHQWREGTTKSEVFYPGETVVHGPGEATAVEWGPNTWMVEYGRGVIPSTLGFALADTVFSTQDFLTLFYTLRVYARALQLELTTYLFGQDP

`CN(CCc1ccc([N+](=O)[O-])cc1)CCN1CCCC1` gave a Ki (Sigma 2 receptor) of 62.7 nM and a Ratio [1] of 0.07.

Compound `COc1ccc(CC(=O)N(C)CCN2CCCC2)cc1` has a Ki (Sigma 2 receptor) of 1220 nM and a Ratio [1] of 1.8.

`CN(CCc1ccc(N)cc1)CCN1CCCC1` gave a Ki (Sigma 2 receptor) of 974 nM and a Ratio [1] of 0.28.

With `COc1ccccc1CC(=O)N(C)CCN1CCCC1` the Ki (Sigma 2 receptor) was 3170 nM.

With `CN(CCc1cccc([N+](=O)[O-])c1)CCN1CCCC1` the Ki (Sigma 2 receptor) was 95.2 nM and the Ratio [1] was 0.07.

For `CN(CCc1cccc(N)c1)CCN1CCCC1`, the Ki (Sigma 2 receptor) was 2240 nM and the Ratio [1] was 0.26.

With `CN(CCN1CCCC1)C(=O)Cc1cccc([N+](=O)[O-])c1` the Ki (Sigma 2 receptor) was 539 nM and the Ratio [1] was 3.

Work on `COc1cccc(CCN(C)CCN2CCCC2)c1` yielded a Ki (Sigma 2 receptor) of 209 nM and a Ratio [1] of 0.11.

`CN(CCc1ccccc1[N+](=O)[O-])CCN1CCCC1` was tested, and the Ki (Sigma 2 receptor) was 311 nM and the Ratio [1] was 0.02.

For `COc1ccc(CCN(C)CCN2CCCC2)cc1`, the Ki (Sigma 2 receptor) was 256 nM and the Ratio [1] was 0.12.

`COc1cccc(CC(=O)N(C)CCN2CCCC2)c1` gave a Ki (Sigma 2 receptor) of 1110 nM and a Ratio [1] of 2.8.

Compound `COc1ccccc1CCN(C)CCN1CCCC1` has a Ki (Sigma 2 receptor) of 144 nM and a Ratio [1] of 0.11.

In the case of `CN(CCN1CCCC1)C(=O)Cc1ccc([N+](=O)[O-])cc1`, the Ki (Sigma 2 receptor) is reported as 596 nM and the Ratio [1] is reported as 1.5.

Compound `CN(CCN1CCCC1)C(=O)Cc1ccccc1[N+](=O)[O-]` has a Ki (Sigma 2 receptor) of 1490 nM and a Ratio [1] of 0.49.

Work on `CN(CCc1ccccc1N)CCN1CCCC1` yielded a Ki (Sigma 2 receptor) of 640 nM and a Ratio [1] of 0.45.
